From ChEMBL document CHEMBL1137668, “Activities of several classes of acyclic nucleoside phosphonates against camelpox virus replication in different cell culture models” (Antimicrob Agents Chemother, 2007)
Calls of active or inactive are those of the source. The calls are words filed in the database; no cut-off is given here.

Experiments:
[1] = system: Camelpox virus; experiment: Antiviral activity against Camelpox virus CML1 infected in HEL299 cells assessed as reduction in viral titer after 6 days postinfection by virus yield reduction assay; format: functional; settings: for EC99: CML1, HEL 299, 144 h; for Activity: HEL 299
[2] = Cytotoxicity against human PHK after 4 days by Z1 Coulter counting analysis; settings: PHK cells
Procedure, shortened: (§1)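 Cell growth inhibition: HEL cells were seeded at 3.5 × 10³ per well and PHKs at 5 × 10³ per well. Serial dilutions were added in duplicate after 1 day (HEL) or 3 days (PHK). After 4 days with compound, cells were trypsinized and counted with a Coulter counter (8 μm lower limit). CC50 is the concentration reducing growth by 50%, mean ± SD of at least two experiments.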

[3] = system: Camelpox virus; experiment: Antiviral activity against Camelpox virus CML1 infected in differentiated human PHK raft culture assessed as reduction in viral titer determined in HEL299 cells treated after 7 days postinfection by virus yield reduction assay; format: functional; settings: CML1, HEL 299, 168 h
[4] = system: Camelpox virus; experiment: Antiviral activity against Camelpox virus CML1 infected in human PHK assessed as inhibition of virus-induced cytopathic effect after 6 days by Giemsa staining; format: functional, organism-based; settings: CML1, 144 h
[5] = system: Camelpox virus; experiment: Antiviral activity against Camelpox virus CML1-induced cytopathic effect in human PHK raft culture assessed as full protection of differentiated epithelium at 65 uM treated after 7 days postinfection; format: functional, organism-based
[6] = system: Camelpox virus; experiment: Antiviral activity against Camelpox virus CML1 infected in HEL299 cells assessed as inhibition of virus-induced cytopathic effect after 6 days by Giemsa staining; format: functional, organism-based; settings: CML1, HEL 299, 144 h
[7] = Selectivity index, ratio of CC50 for human PHK to EC50 for Camelpox virus CML1 infected in human PHK
[8] = Selectivity index, ratio of CC50 for HEL299 cells to EC50 for Camelpox virus CML1 infected in HEL299 cells; format: toxicity, cell-based, HEL 299; settings: human, HEL299 cells; read-out: Ratio CC50/IC50
[9] = Selectivity index, ratio of CC50 for human PHK to EC50 for Camelpox virus CML14 infected in human PHK
[10] = system: Camelpox virus; experiment: Antiviral activity against Camelpox virus CML14 infected in HEL299 cells assessed as reduction in viral titer after 6 days postinfection by virus yield reduction assay; format: functional; settings: for Activity: HEL 299; for EC99: CML14, HEL 299, 144 h
[11] = system: Camelpox virus; experiment: Antiviral activity against Camelpox virus CML14 infected in human PHK assessed as reduction in viral titer after 6 days postinfection by virus yield reduction assay; format: functional; settings: for EC99: CML14, 144 h
[12] = system: Camelpox virus; experiment: Antiviral activity against Camelpox virus CML14 infected in human PHK assessed as inhibition of virus-induced cytopathic effect after 6 days by Giemsa staining; format: functional, organism-based; settings: CML14, 144 h
[13] = system: Camelpox virus; experiment: Antiviral activity against Camelpox virus CML1 infected in human PHK assessed as reduction in viral titer after 6 days postinfection by virus yield reduction assay; format: functional; settings: for EC99: CML1, 144 h
[14] = Cytotoxicity against HEL299 cells after 4 days by Z1 Coulter counting analysis; format: cell-based, HEL 299; settings: human, HEL299 cells; procedure, shortened: as §1
[15] = Selectivity index, ratio of CC50 for HEL299 cells to EC50 for Camelpox virus CML14 infected in HEL299 cells; format: toxicity, cell-based, HEL 299; settings: human, HEL299 cells; read-out: Ratio CC50/IC50
[16] = system: Camelpox virus; experiment: Antiviral activity against Camelpox virus CML14 infected in HEL299 cells assessed as inhibition of virus-induced cytopathic effect after 6 days by Giemsa staining; format: functional, organism-based; settings: CML14, HEL 299, 144 h
[17] = system: Camelpox virus; experiment: Antiviral activity against Camelpox virus CML1 infected in human PHK raft culture assessed as complete protection of differentiated cells against viral replication at 72 uM after 7 days postinfection; format: functional, organism-based
[18] = Cytotoxicity against differentiated epithelium of human PHK raft culture at 76 uM after 4 days by Z1 Coulter counting analysis; settings: 96 h
[19] = system: Camelpox virus; experiment: Antiviral activity against Camelpox virus CML1 infected in human PHK assessed as suppression of viral replication at 73 uM after 6 days postinfection by virus yield reduction assay; format: functional, organism-based
[20] = system: Camelpox virus; experiment: Antiviral activity against Camelpox virus CML1 infected in HEL299 cells assessed as suppression of viral replication at 73 uM after 6 days postinfection by virus yield reduction assay; format: functional, organism-based; settings: HEL 299
[21] = system: Camelpox virus; experiment: Antiviral activity against Camelpox virus CML14 infected in human PHK assessed as suppression of viral replication at 73 uM after 6 days postinfection by virus yield reduction assay; format: functional, organism-based
[22] = system: Camelpox virus; experiment: Antiviral activity against Camelpox virus CML14 infected in HEL299 cells assessed as suppression of viral replication at 73 uM after 6 days postinfection by virus yield reduction assay; format: functional, organism-based; settings: HEL 299
[23] = system: Camelpox virus; experiment: Antiviral activity against Camelpox virus CML1 infected in HEL299 cells assessed as inhibition of viral replication at 5 to 13 uM after 6 days postinfection by virus yield reduction assay; format: functional, HEL 299; set-up: scale not given: the % may be the effect or the level left
[24] = system: Camelpox virus; experiment: Antiviral activity against Camelpox virus CML14 infected in human PHK assessed as inhibition of viral replication at 5 to 13 uM after 6 days postinfection by virus yield reduction assay; format: functional; set-up: scale not given: the % may be the effect or the level left
[25] = system: Camelpox virus; experiment: Antiviral activity against Camelpox virus CML14 infected in HEL299 cells assessed as inhibition of viral replication at 5 to 13 uM after 6 days postinfection by virus yield reduction assay; format: functional, HEL 299; set-up: scale not given: the % may be the effect or the level left
[26] = system: Camelpox virus; experiment: Antiviral activity against Camelpox virus CML1 infected in human PHK assessed as inhibition of viral replication at 5 to 13 uM after 6 days postinfection by virus yield reduction assay; format: functional; set-up: scale not given: the % may be the effect or the level left
[27] = system: Camelpox virus; experiment: Antiviral activity against Camelpox virus CML1 infected in differentiated human PHK raft culture assessed as inhibition of viral replication at 6 uM treated after 7 days postinfection by virus yield reduction assay; format: functional, organism-based
[28] = Cytotoxicity against differentiated epithelium of human PHK raft culture at 5 ug/ml after 4 days by Z1 Coulter counting analysis; settings: 96 h
[29] = system: Camelpox virus; experiment: Antiviral activity against Camelpox virus CML1 infected in human PHK raft culture assessed as inhibition of virus-induced cytopathic effect at 7 uM treated after 7 days postinfection; format: functional, organism-based
[30] = system: Camelpox virus; experiment: Antiviral activity against Camelpox virus CML1 infected in human PHK raft culture assessed as inhibition of virus-induced cytopathic effect at 18 uM treated after 7 days postinfection; format: functional, organism-based
[31] = system: Camelpox virus; experiment: Antiviral activity against Camelpox virus CML1 infected in human PHK epithelial raft culture assessed as inhibition of virus-induced cytopathic effect at 1.8 uM after 7 days postinfection; format: functional, organism-based
[32] = system: Camelpox virus; experiment: Antiviral activity against Camelpox virus CML1-induced cytopathic effect in human PHK raft culture assessed as full protection of differentiated epithelium at 164uM treated after 7 days postinfection; format: functional, organism-based

SMILES | EC99 [1] [µM] | Activity [1] | CC50 at 96 h [2] [µM] | EC99 [3] [µM] | EC50 [4] [µM] | EC50 [6] [µM] | Ratio CC50/IC50 [7] | selectivity ratio [8] | Ratio CC50/IC50 [9] | Activity [10] | Activity [11] | EC50 [12] [µM] | Activity [13] | EC99 [13] [µM] | CC50 at 96 h [14] [µM] | selectivity ratio [15] | EC50 [16] [µM] | EC99 [10] [µM] | EC99 [11] [µM] | also measured
Nc1ccn(C[C@@H](CO)OCP(=O)(O)O)c(=O)n1.O.O [CIDOFOVIR] | 58 | Dose-dependent effect | 7 | 6 | 5.3 | 8.2 | 1 | 23 | 1 | Dose-dependent effect | Dose-dependent effect | 8.8 | Dose-dependent effect | 16 | 192 | 29 | 6.6 | – | – | Activity [5]: Active
Nc1ncnc(=O)n1C[C@H]1COP(=O)(O)CO1 | – | Dose-dependent effect | 34 | 67 | 18 | 4.3 | 2 | 33 | 2 | Dose-dependent effect | Dose-dependent effect | 14.8 | Dose-dependent effect | – | 143 | 48 | 3 | – | – | Activity [17]: Active; Activity [18]: Non-toxic; Activity [19]: Active; Activity [20]: Active; Activity [21]: Active; Activity [22]: Active
Nc1nccc2c1ncn2C[C@@H](CO)OCP(=O)(O)O | – | Dose-dependent effect | 0.3 | – | 3.1 | 1.5 | 0.1 | 20 | 0.1 | Dose-dependent effect | Dose-dependent effect | 2.1 | Dose-dependent effect | – | 30 | 18 | 1.7 | – | – | Activity [23]: 99%; Activity [24]: 99%; Activity [25]: 99%; Activity [26]: 99%
Nc1ncnc2c1ncn2C[C@@H](CO)OCP(=O)(O)O | – | Dose-dependent effect | 1 | – | 1 | 0.5 | 1 | 66 | 1 | Dose-dependent effect | Dose-dependent effect | 1.4 | Dose-dependent effect | – | 32 | 60 | 0.5 | 1 | 2 | –
C[C@H](COC1=CC(N)N(O)C(N)=N1)OCP(=O)(O)O (some centres not stated) | 9.5 | Dose-dependent effect | 5 | 5 | 3.9 | 1.6 | 1 | 99 | 1 | Dose-dependent effect | Dose-dependent effect | 4.6 | Dose-dependent effect | 9.5 | 162 | 82 | 2 | 9.5 | 9.5 | –
Nc1ncnc2c1ncn2C[C@H]1COP(=O)(O)CO1 | 3 | Dose-dependent effect | 3 | – | 1.6 | 0.2 | 2 | 393 | 1 | Dose-dependent effect | Dose-dependent effect | 3.1 | Dose-dependent effect | – | 63 | 441 | 0.1 | 2 | 6 | –
Nc1nc(N)c2ncn(C[C@@H](CO)OCP(=O)(O)O)c2n1 | – | Dose-dependent effect | 2 | – | 0.8 | 0.2 | 2 | 249 | 1 | Dose-dependent effect | Dose-dependent effect | 1.2 | Dose-dependent effect | – | 45 | 70 | 0.6 | 1 | 2 | Activity [27]: Active
Nc1ncn(C[C@@H](CO)OCP(=O)(O)O)c(=O)n1 | – | Dose-dependent effect | 71 | 16 | 14.8 | 12.3 | 5 | 45 | 7 | Dose-dependent effect | Dose-dependent effect | 9.7 | Dose-dependent effect | – | 550 | 46 | 12 | – | – | Activity [28]: Toxic; Activity [29]: inactive; Activity [19]: Active; Activity [30]: inactive; Activity [31]: inactive; Activity [20]: Active; Activity [21]: Active; Activity [22]: Active
Nc1ccn(C[C@H]2COP(=O)(O)CO2)c(=O)n1 [CYCLIC CIDOFOVIR] | 64 | Dose-dependent effect | 17 | 38 | 7.2 | 6.1 | 2 | 55 | 2 | Dose-dependent effect | Dose-dependent effect | 9.1 | Dose-dependent effect | 59 | 335 | 38 | 8.8 | – | – | Activity [32]: Active
